Results taken from ChEMBL document CHEMBL1800053, “Concise synthesis and antiangiogenic activity of artemisinin-glycolipid hybrids on chorioallantoic membranes” (Bioorg Med Chem Lett, 2010).

Tests used:
Gallus gallus = species: Gallus gallus; assay: Antiangiogenesis activity against fertilized chicken egg chorioallantoic membrane assessed as inhibition of neovascularization at 2.5 nmol/egg by CAM vessel development assay relative to control; format: functional, tissue-based
Method in brief: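 Fertilized chicken eggs incubated at 37 °C, 80–90% relative humidity. Day 3: window opened after removing 2 ml albumin. Day 5: sample loaded on a quarter-size coverslip placed on the CAM of each embryo, 2.5 nmol/egg. Scored as positive eggs out of 10 tested, graded inhibition effect, and % inhibition of vessel development relative to control.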

[1] = Embryotoxicity in fertilized chicken embryo at 2.5 nmol/egg; format: toxicity, Gallus gallus

SMILES: C[C@H]1[C@@H](CCOC(=O)CCCC[C@H](C)O[C@@H]2O[C@@H](C)[C@H](OC(=O)c3ccccc3)C[C@H]2OC(=O)c2ccccc2)O[C@@H]2O[C@@]3(C)CC[C@H]4[C@H](C)CC[C@@H]1[C@@]24OO3
- inhibition (Gallus gallus): 60%
- Activity [1]: Toxic

SMILES: C[C@H](CCCCC(=O)O)O[C@@H]1O[C@@H](C)[C@H](O)C[C@H]1O [DAUMONE]
- inhibition (Gallus gallus): 70%
- Activity [1]: Non-toxic

SMILES: O=C1CC[C@H](N2C(=O)c3ccccc3C2=O)C(=O)N1
- inhibition (Gallus gallus): 40%
- Activity [1]: Toxic

SMILES: C=CCCCC[C@@H](C)O[C@@H]1O[C@@H](C)[C@H](OC(=O)C[C@H]2O[C@@H]3O[C@@]4(C)CC[C@H]5[C@H](C)CC[C@@H]([C@H]2C)[C@@]35OO4)C[C@H]1O
- inhibition (Gallus gallus): 70%
- Activity [1]: Toxic

SMILES: C[C@@H]1CC[C@H]2[C@@H](C)C(=O)O[C@@H]3O[C@@]4(C)CC[C@@H]1[C@]32OO4 [ARTEMISININ]
- inhibition (Gallus gallus): 30%
- Activity [1]: Non-toxic

SMILES: C[C@H]1[C@@H](CCOC(=O)CCCC[C@H](C)O[C@@H]2O[C@@H](C)[C@H](O)C[C@H]2O)O[C@@H]2O[C@@]3(C)CC[C@H]4[C@H](C)CC[C@@H]1[C@@]24OO3
- inhibition (Gallus gallus): 60%
- Activity [1]: Toxic

SMILES: CO[C@@H]1[C@H](OC(=O)/C=C/C=C/C=C/C=C/C(=O)O)CC[C@]2(CO2)[C@H]1[C@@]1(C)O[C@@H]1CC=C(C)C [FUMAGILLIN]
- inhibition (Gallus gallus): 40%
- Activity [1]: Toxic

SMILES: C[C@H]1[C@@H](CC(=O)OCCCCC[C@@H](C)O[C@@H]2O[C@@H](C)[C@H](O)C[C@H]2O)O[C@@H]2O[C@@]3(C)CC[C@H]4[C@H](C)CC[C@@H]1[C@@]24OO3
- inhibition (Gallus gallus): 100%
- Activity [1]: Non-toxic

SMILES: C[C@H]1[C@@H](CCCOC(=O)CCCC[C@H](C)O[C@@H]2O[C@@H](C)[C@H](O)C[C@H]2O)O[C@@H]2O[C@@]3(C)CC[C@H]4[C@H](C)CC[C@@H]1[C@@]24OO3
- inhibition (Gallus gallus): 60%
- Activity [1]: Toxic

SMILES: C[C@H]1[C@@H](OC(=O)CCCC[C@H](C)O[C@@H]2O[C@@H](C)[C@H](O)C[C@H]2O)O[C@@H]2O[C@@]3(C)CC[C@H]4[C@H](C)CC[C@@H]1[C@@]24OO3
- inhibition (Gallus gallus): 50%
- Activity [1]: Toxic

SMILES: C[C@H]1[C@@H](CC(=O)O[C@@H]2C[C@@H](O)[C@H](C)O[C@H]2O[C@H](C)CCCCCO)O[C@@H]2O[C@@]3(C)CC[C@H]4[C@H](C)CC[C@@H]1[C@@]24OO3
- inhibition (Gallus gallus): 50%
- Activity [1]: Non-toxic

SMILES: C=CCCCC[C@@H](C)O[C@@H]1O[C@@H](C)[C@H](O)C[C@H]1OC(=O)C[C@H]1O[C@@H]2O[C@@]3(C)CC[C@H]4[C@H](C)CC[C@@H]([C@H]1C)[C@@]24OO3
- inhibition (Gallus gallus): 50%
- Activity [1]: 50%

SMILES: C[C@H]1[C@@H](CC(=O)OCCCCC[C@@H](C)O[C@@H]2O[C@@H](C)[C@H](OCc3ccccc3)C[C@H]2OCc2ccccc2)O[C@@H]2O[C@@]3(C)CC[C@H]4[C@H](C)CC[C@@H]1[C@@]24OO3
- inhibition (Gallus gallus): 50%
- Activity [1]: Toxic

SMILES: C[C@H]1[C@@H](CCCOC(=O)CCCC[C@H](C)O[C@@H]2O[C@@H](C)[C@H](OC(=O)c3ccccc3)C[C@H]2OC(=O)c2ccccc2)O[C@@H]2O[C@@]3(C)CC[C@H]4[C@H](C)CC[C@@H]1[C@@]24OO3
- inhibition (Gallus gallus): 80%
- Activity [1]: Non-toxic

SMILES: C[C@H]1[C@@H](OC(=O)CCCC[C@H](C)O[C@@H]2O[C@@H](C)[C@H](OC(=O)c3ccccc3)C[C@H]2OC(=O)c2ccccc2)O[C@@H]2O[C@@]3(C)CC[C@H]4[C@H](C)CC[C@@H]1[C@@]24OO3
- inhibition (Gallus gallus): 10%
- Activity [1]: Toxic
